# Laboratory results: PubChem BioAssay
# Calls of active or inactive are those of the source.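 The calls were made as follows, unless noted: active = inhibition at or above 50% at 10 µM; inactive = inhibition below 50%.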
# Tests used:
# [1] = inhibitors of TNFa-induced NFkB p65 translocation, primary screen, imaging, HUVEC, MLSMR starter and 10KST1 sets (AID 438;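 active = inhibition above 20% together with a positive visual image hit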;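 also: compound added about 3h40 before a 20 min TNFalpha stimulation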;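 as to inhibition: signal is the nuclear over cytoplasmic p65 intensity ratio per well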); settings: HUVEC TNFa-induced p65 nuclear translocation; cell count: measured here: nuclei count (cytotoxicity indicator), at 2.08 µM; inhibition: at 2 µM, stronger effect = higher value, 0% TNFa-plus-vehicle, 100% no-TNFa wells
# [2] = inhibitors of mutant huntingtin aggregation, primary screen, imaging, exon1htt(103Q)mCFP cells, high-content imaging (AID 483;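 active = visual image review flags a hit and inhibition of aggregation exceeds 20%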;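 also: compound exposure lasted 3 days before fixation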;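 as to nuclei count: percent of the per-plate median nuclei count of sample wells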); settings: exon1htt(103Q)mCFP cell line, aggregate imaging, at 2 µM; inhibition of aggregation: stronger effect = higher value; nuclei count: measured here: cell count, toxicity
# [3] = inhibitors of E-selectin induction by TNFa, primary screen, imaging, HUVEC, immunofluorescence, MLSMR starter and 10KST1 sets (AID 487;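 active = visually confirmed hit in the image check and inhibition above 20%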;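 as to inhibition: signal is fraction of cell area covered by stained E-selectin grains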;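 as to nuclei count: 100% = median nuclei count of all wells on the same plate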); settings: HUVEC TNFalpha-induced E-selectin immunofluorescence imaging, at 2 µM; inhibition: stronger effect = higher value; nuclei count: measured here: cell number, toxicity
# [4] = target: Voltage-gated potassium channel subunit beta-2 (Rattus norvegicus) (UniProt P62483); experiment: KvBeta enzyme negative modulators, primary screen, biochemical, NADPH fluorescence (AID 622;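 active = fluorescence slope higher than the sample average by over 3 SD, cut at about -0.22 in these data, passing the limit was not always enough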;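 also: slope of raw intensity against log time taken from 70 to 1610 s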); settings: recombinant KvBeta, 4-cyanobenzaldehyde reduction, at 10 µM, stronger effect = higher value
# Chain of Voltage-gated potassium channel subunit beta-2 (Rattus norvegicus) (P62483 whole entry, looked up): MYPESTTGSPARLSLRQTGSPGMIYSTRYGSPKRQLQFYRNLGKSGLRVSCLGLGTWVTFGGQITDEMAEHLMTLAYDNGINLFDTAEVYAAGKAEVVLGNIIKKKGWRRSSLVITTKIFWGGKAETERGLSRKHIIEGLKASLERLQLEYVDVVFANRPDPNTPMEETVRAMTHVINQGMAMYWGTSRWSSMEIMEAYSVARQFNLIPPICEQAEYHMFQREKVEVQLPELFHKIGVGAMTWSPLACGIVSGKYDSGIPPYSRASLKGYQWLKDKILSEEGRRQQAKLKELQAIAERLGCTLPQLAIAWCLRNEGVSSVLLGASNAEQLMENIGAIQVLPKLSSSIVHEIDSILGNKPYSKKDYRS
# [5] = target: Voltage-gated potassium channel subunit beta-2 (Rattus norvegicus) (UniProt P62483); experiment: KvBeta positive modulators, primary screen, biochemical, NADPH fluorescence (AID 623;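 active = NADPH fluorescence slope more negative than the mean of all samples by about 3 SD, 99.7% confidence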;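 also: fluorescence intensity change per second fitted from 20 to 320 s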); settings: Recombinant KvBeta, NADPH fluorescence decrease slope, 10 min; at 10 µM; stronger effect = lower value
# [6] = target: Muscarinic acetylcholine receptor M4 (Homo sapiens) (UniProt P08173); experiment: compounds altering M4/GIRK thallium flux, either direction, primary screen, M4 allosteric agonist project, cell-based, HEK293 M4/GIRK, BTC-AM (AID 625;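 active = fluorescence slope after compound addition differing from the mean of all tested samples at 99.7% confidence, mostly higher but some lower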;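 also: thallium influx through GIRK channels coupled to M4 in HEK293 cells with BTC-AM dye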); settings: at 10 µM, actives lie on both sides
# Chain of Muscarinic acetylcholine receptor M4 (Homo sapiens) (P08173 whole entry, looked up): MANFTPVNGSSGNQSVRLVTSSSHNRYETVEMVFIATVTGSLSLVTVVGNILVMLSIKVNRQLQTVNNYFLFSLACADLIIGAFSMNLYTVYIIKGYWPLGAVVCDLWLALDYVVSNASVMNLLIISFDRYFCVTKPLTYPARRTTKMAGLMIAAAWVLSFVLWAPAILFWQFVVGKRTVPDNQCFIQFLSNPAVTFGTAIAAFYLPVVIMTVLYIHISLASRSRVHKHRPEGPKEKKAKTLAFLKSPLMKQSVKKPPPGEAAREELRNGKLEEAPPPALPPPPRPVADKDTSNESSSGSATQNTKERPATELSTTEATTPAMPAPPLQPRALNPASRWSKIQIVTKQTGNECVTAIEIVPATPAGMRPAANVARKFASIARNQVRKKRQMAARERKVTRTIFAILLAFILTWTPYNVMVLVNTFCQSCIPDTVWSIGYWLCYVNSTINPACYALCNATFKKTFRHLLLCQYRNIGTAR
# Procedure, shortened: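 System: HEK293 cells with M4 receptor and GIRK channels | Incubation: Cells overnight at 37 °C, BTC-AM loading 1 h, reads 2 min total | Technique: Kinetic BTC-AM fluorescence sampled at 1 Hz, 10 s pre-addition baseline | Measure: Post-addition slope, 15–24 s, of baseline-normalized fluorescence | Control set: Carbachol positive, DMSO negative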
# [7] = inhibitors of Sendai virus-induced IRF3 signaling, primary screen, TLR/RLR signaling modifier project, cell-based, Sendai virus stimulus, luciferase, 10K MLSCN set (AID 602276); settings: HEK293 RL24 IRF3 luciferase reporter, at 10 µM, stronger effect = higher value;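 also: firefly luciferase from ISG56 promoter only with Renilla not read in this screen; 0% = Sendai virus plus DMSO and 100% = medium plus DMSO without virus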
# [8] = inhibitors of poly I:C-induced TLR3 signaling, primary screen, cell-based, poly I:C stimulus, luciferase, 10K MLSCN set (AID 602277;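 active = inhibition of the reporter signal at or above 50%; inactive = inhibition below 50%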); settings: HEK293-TLR3 RL24 IRF3 luciferase reporter, at 10 µM, stronger effect = higher value
Structure (SMILES),cell count [1],inhibition [1],inhibition of aggregation [2],nuclei count [2] [%],inhibition [3],nuclei count [3] [%],fluorescence slope [4],NADPH fluorescence slope [5],fluorescence slope [6],inhibition [7],inhibition [8]
COc1ccccc1C(=O)n1nc(-c2ccccc2)nc1N,354,-3.3% (inactive),9.7% (inactive),101,-55.5% (inactive),119,-0.619 (inactive),-2.9e-05 (inactive),0.00374 (inactive),15.7% (inactive),11.1% (inactive)
COC(=O)c1onc(C(=O)c2ccccc2)c1C(=O)OC,405,2.7% (inactive),-4.5% (inactive),103,-67.9% (inactive),114,-0.568 (inactive),-4.3e-05 (inactive),0.00647 (inactive),16.3% (inactive),12.9% (inactive)
CCOc1cc(C2c3c(n[nH]c3C)C(=O)N2c2ccc(Br)cc2)ccc1O (stereo not drawn),572,-2.3% (inactive),7.8% (inactive),109,-89.9% (inactive),110,-0.373 (inactive),-8.6e-06 (inactive),0.00604 (inactive),30.1% (inactive),30% (inactive)
COc1ccccc1C1/C(=C(\O)c2c(C)nc3c(C)cccn23)C(=O)C(=O)N1CCCN(C)C (stereo not drawn),530,-2.6% (inactive),-6.8% (inactive),110,35.1% (inactive),121,-0.298 (inactive),-5.5e-05 (inactive),0.00521 (inactive),10.7% (inactive),20.7% (inactive)
C=CCOc1nc(N2CCCC2)nc(N2CCCC2)n1,579,-7.6% (inactive),4.8% (inactive),109,23.8% (inactive),84.1,-0.551 (inactive),-8.3e-05 (inactive),0.00552 (inactive),10.7% (inactive),14.3% (inactive)
CCC(=O)n1nc(-c2ccco2)nc1N,594,-0.5% (inactive),-13.1% (inactive),104,-153% (inactive),114,-0.486 (inactive),-4.1e-05 (inactive),0.00538 (inactive),14.3% (inactive),15.1% (inactive)
CCn1cc(C(=O)NCCN(C)CCc2ccccc2)c(=O)c2cc(S(=O)(=O)N(C)C)ccc21,543,-20.4% (inactive),-8.6% (inactive),118,-10.5% (inactive),110,-0.494 (inactive),0.0002 (inactive),0.00668 (inactive),14% (inactive),18.4% (inactive)
CCOC(=O)c1cc2oc(C)cc2n1CC(=O)OC1CCCCC1,353,5.3% (inactive),-10.9% (inactive),110,-13.6% (inactive),102,-0.584 (inactive),-2.1e-06 (inactive),0.00678 (inactive),1.83% (inactive),16.4% (inactive)
Cc1ccc2c(c1)c1c(n2CC(O)Cn2c(C)nc3ccccc32)/C(=N\O)CCC1 (stereo not drawn),459,2.7% (inactive),-25.1% (inactive),14.1,-15.9% (inactive),103,-0.433 (inactive),9.2e-05 (inactive),0.00656 (inactive),7.68% (inactive),-1.8% (inactive)
O=C(Nc1ccc(F)cc1)c1cccc2c1C(=O)N(Cc1ccccn1)C2,811,2.1% (inactive),4.1% (inactive),98.1,-108% (inactive),126,-0.576 (inactive),-3e-05 (inactive),0.00591 (inactive),0.0917% (inactive),-22.2% (inactive)
Cn1c(=O)c2c(ncn2CC(O)CNc2ccc(Cl)cc2)n(C)c1=O (stereo not drawn),629,-6.3% (inactive),-15.7% (inactive),100,-104% (inactive),110,-0.447 (inactive),3.3e-05 (inactive),0.00475 (inactive),3.66% (inactive),2.85% (inactive)
CCn1c(=O)n(CC(=O)Nc2cc(OC)ccc2OC)c(=O)c2ccccc21,696,-1.6% (inactive),17.9% (inactive),63.6,-1.5% (inactive),99.5,-0.564 (inactive),-5.4e-05 (inactive),0.00496 (inactive),24.5% (inactive),23.2% (inactive)
CCNc1oc(COc2ccccc2F)nc1C#N,318,14.7% (inactive),-13.4% (inactive),106,-8.8% (inactive),94.1,-0.578 (inactive),-2.3e-07 (inactive),0.00601 (inactive),0.938% (inactive),-48.6% (inactive)
CCn1c(=S)sc2nc(C)sc21,266,1.3% (inactive),-4.4% (inactive),76.2,-38.4% (inactive),124,-0.598 (inactive),3.2e-06 (inactive),0.00458 (inactive),13.4% (inactive),15% (inactive)
CC(C)Cn1cc(C(=O)NCC2CCCO2)c2c3ccccc3n(C)c2c1=O (stereo not drawn),267,11.4% (inactive),3.2% (inactive),79.8,-24.4% (inactive),107,-0.523 (inactive),-3.1e-05 (inactive),0.00592 (inactive),13.7% (inactive),18.7% (inactive)
Cc1[nH]n2c(=O)cc(Cc3ccccc3)nc2c1C#N,786,-6.7% (inactive),8.8% (inactive),106,-15.8% (inactive),100,-0.538 (inactive),-3.6e-05 (inactive),0.00532 (inactive),15.1% (inactive),22% (inactive)
CCOc1ncccc1C(=O)Nc1ccc2c(C)cc(=O)oc2c1,585,5.8% (inactive),10% (inactive),92.5,-26.9% (inactive),96.9,-0.535 (inactive),-3.1e-05 (inactive),0.00712 (inactive),10.1% (inactive),4.34% (inactive)
COc1ccc(C(C(C(=O)c2cccs2)N2CCOCC2)N2CCOCC2)cc1OC (stereo not drawn),704,3.6% (inactive),6.6% (inactive),115,15.2% (inactive),106,-0.603 (inactive),-3.1e-05 (inactive),0.00372 (inactive),8.73% (inactive),2.75% (inactive)
COCCn1c(N)c(C(=O)Nc2sc3c(c2C(=O)OC)CCCC3)c2nc3ccccc3nc21,670,14.9% (inactive),21.8% (inactive),84.1,5.1% (inactive),100,-0.57 (inactive),4.8e-06 (inactive),0.00595 (inactive),19.4% (inactive),9.11% (inactive)
c1ccc2c(-c3nc(C4CCCCC4)no3)cc(-c3ccncc3)nc2c1,570,-12.8% (inactive),17.4% (inactive),73.3,48.8% (inactive),58.9,-0.535 (inactive),-1.6e-05 (inactive),0.00839 (inactive),11.5% (inactive),1.56% (inactive)
CC(C)Oc1cccc(-c2cc(C(=O)N3CCN(S(C)(=O)=O)CC3)c3ccccc3n2)c1,638,11.6% (inactive),11.2% (inactive),108,-49% (inactive),95,-0.454 (inactive),2e-05 (inactive),0.00711 (inactive),-23% (inactive),-35.2% (inactive)
COc1ccccc1NS(=O)(=O)c1ccc(NC(=O)c2nc3ncccn3n2)cc1,266,8.8% (inactive),8.5% (inactive),86.7,-14% (inactive),93,-0.571 (inactive),-7.6e-05 (inactive),0.0057 (inactive),17.6% (inactive),13.9% (inactive)
O=C(O)CCn1c(SCc2ccccc2)nc2ccccc21,423,-4.4% (inactive),25% (inactive),73.9,-33.6% (inactive),93.6,-0.505 (inactive),-2.4e-05 (inactive),0.00554 (inactive),-9.99% (inactive),-40.3% (inactive)
CCc1nnc(NC(=O)c2ccc(-c3cccc(C(F)(F)F)c3)o2)s1,730,-2.9% (inactive),43.6% (inactive),76.5,-24.2% (inactive),99.1,-0.528 (inactive),-4.6e-05 (inactive),0.00667 (inactive),-0.00167% (inactive),-0.904% (inactive)
O=C(CN1C(=O)CC(c2ccccc2)=Nc2ccccc21)NCc1ccco1,255,-21.4% (inactive),6.1% (inactive),74,27.6% (inactive),77.1,-0.546 (inactive),-4.6e-05 (inactive),0.00578 (inactive),17.2% (inactive),18.1% (inactive)
Cc1onc(-c2c(Cl)cccc2Cl)c1C(=O)NCCCN1CCOCC1,618,3.6% (inactive),13.7% (inactive),100,-48.9% (inactive),84,-0.47 (inactive),-2.9e-05 (inactive),0.00479 (inactive),9.5% (inactive),10.6% (inactive)
COc1ccc(C2C3=C(CC(C)(C)CC3=O)Oc3ncn4nc(-c5cccnc5)nc4c32)cc1 (stereo not drawn),474,2.7% (inactive),2% (inactive),83.8,-78.2% (inactive),144,-0.327 (inactive),-2.3e-05 (inactive),0.00713 (inactive),-0.431% (inactive),17.2% (inactive)
Nc1nc(CN2CCN(Cc3ccc4c(c3)OCO4)CC2)nc(Nc2ccccc2)n1,652,6.8% (inactive),-1.8% (inactive),116,-9.3% (inactive),115,-0.578 (inactive),-4.8e-05 (inactive),0.00565 (inactive),10.9% (inactive),22.6% (inactive)
